ChEMBL document CHEMBL1142349, “Molecular modeling study and synthesis of novel pyrrolo[2,3-d]pyrimidines and pyrrolotriazolopyrimidines of expected antitumor and radioprotective activities” (Bioorg Med Chem, 2008)

Experiments:
Mus musculus [1] = assay: Radioprotective activity against gamma-irradiated Swiss albino mouse assessed as increase in blood glutathione level at 150 mg/kg, ip after 7 days; conditions: route intraperitoneal
Mus musculus [2] = assay: Radioprotective activity against gamma-irradiated Swiss albino mouse assessed as reduction of plasma lipid peroxide level at 150 mg/kg, ip after 7 days relative to control; format: functional; set-up: scale not given: the % may be the effect or the level left; conditions: route intraperitoneal
Outline: (§1)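 Female Swiss albino mice (25–30 g) were dosed ip at 150 mg/kg in CMC every other day ×3 over 7 days. Each dose was given 30 min before 6 Gy whole-body γ-irradiation (Cs-137, 0.86 Gy/min). Mice were fasted 16 h and bled by heart puncture 1 day after the last irradiation. Plasma lipid peroxide was measured as MDA (Yoshioka). Values are mean ± SE, n=8, as % change from control, with t test.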

Mus musculus [3] = assay: Radioprotective activity against gamma-irradiated Swiss albino mouse assessed as reduction of plasma lipid peroxide level at 150 mg/kg, ip after 7 days; format: functional; conditions: route intraperitoneal
Outline: as §1

Mus musculus [4] = assay: Radioprotective activity against gamma-irradiated Swiss albino mouse assessed as increase in blood glutathione level at 150 mg/kg, ip after 7 days relative to control; conditions: route intraperitoneal
[5] = Cytotoxicity against mouse Ehrlich Ascites carcinoma after 2 hrs by trypan blue exclusion assay; format: functional
Outline: (§2)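 EAC cells at 2.5 × 10^6/ml in saline. Compounds were dissolved in DMSO:saline (7:3). 100 µL cell suspension was mixed with compound and made to 1 mL with saline, giving final 200, 100, 75, 50 and 25 µM. Incubated 2 h at 37 °C. Trypan blue exclusion gave % non-viable cells. IC50 was read from the survival-ratio vs concentration curve.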

Ehrlich [6] = assay: Cytotoxicity against mouse Ehrlich Ascites carcinoma assessed as non viable cells at 25 umol/mL after 2 hrs by trypan blue exclusion assay; format: functional
Outline: as §2

Ehrlich [7] = assay: Cytotoxicity against mouse Ehrlich Ascites carcinoma assessed as non viable cells at 75 umol/mL after 2 hrs by trypan blue exclusion assay; format: functional
Outline: as §2

Ehrlich [8] = assay: Cytotoxicity against mouse Ehrlich Ascites carcinoma assessed as non viable cells at 100 umol/mL after 2 hrs by trypan blue exclusion assay; format: functional
Outline: as §2

Ehrlich [9] = assay: Cytotoxicity against mouse Ehrlich Ascites carcinoma assessed as non viable cells at 200 umol/mL after 2 hrs by trypan blue exclusion assay; format: functional
Outline: as §2

Ehrlich [10] = assay: Cytotoxicity against mouse Ehrlich Ascites carcinoma assessed as non viable cells at 50 umol/mL after 2 hrs by trypan blue exclusion assay; format: functional
Outline: as §2

Row | Compound | Activity (Mus musculus [1]) [mg/dL] | Activity (Mus musculus [2]) [%] | Activity (Mus musculus [3]) [µmol/mL] | Activity (Mus musculus [4]) [%] | IC50 [5] [µM] | Activity (Ehrlich [6]) [%] | Activity (Ehrlich [7]) [%] | Activity (Ehrlich [8]) [%] | Activity (Ehrlich [9]) [%] | Activity (Ehrlich [10]) [%]
1 | NS(=O)(=O)c1ccc(-n2cc(-c3ccccc3)c3/c(=N/C(=O)c4ccc(Cl)cc4)n(NC(=O)c4ccc(Cl)cc4)cnc32)cc1 | 304 | 101 | 80.3 | 386 | – | – | – | – | – | –
2 | NS(=O)(=O)c1ccc(-n2cc(-c3ccccc3)c3c2ncn2ncnc32)cc1 | – | – | – | – | 100 | 0 | 15 | 60 | 90 | 0
3 | N=c1c2c(-c3ccccc3)cn(-c3ccc(S(N)(=O)=O)cc3)c2ncn1NC(=S)Nc1ccccc1 | – | – | – | – | 26.5 | 50 | 80 | 95 | 100 | 60
4 | N#Cc1c(-c2ccccc2)cn(-c2ccc(S(N)(=O)=O)cc2)c1N | – | – | – | – | 88.8 | 40 | 100 | 100 | 100 | 80
5 | N#CCc1nc2c3c(-c4ccccc4)cn(-c4ccc(S(N)(=O)=O)cc4)c3ncn2n1 | – | – | – | – | 90.2 | 0 | 15 | 80 | 90 | 0
6 | N#Cc1c(N)nn2cnc3c(c(-c4ccccc4)cn3-c3ccc(S(N)(=O)=O)cc3)c12 | – | – | – | – | > 200 | 0 | 0 | 0 | 0 | 0
7 | NS(=O)(=O)c1ccc(-n2cc(-c3ccccc3)c3c2ncn2nc(S)nc32)cc1 | – | – | – | – | 90.2 | 0 | 20 | 80 | 80 | 0
8 | CC(=O)NS(=O)(=O)c1ccc(-n2cc(-c3ccccc3)c3c2ncn2nc(C)nc32)cc1 | – | – | – | – | 75.8 | 0 | 20 | 80 | 100 | 5
9 | NS(=O)(=O)c1ccc(-n2cc(-c3ccccc3)c3c2ncn2nc(-c4ccccc4)nc32)cc1 | – | – | – | – | > 200 | 0 | 0 | 0 | 0 | 0
10 | COc1cccc2c1C(=O)c1c(O)c3c(c(O)c1C2=O)C[C@@](O)(C(=O)CO)C[C@@H]3O[C@H]1C[C@H](N)[C@H](O)[C@H](C)O1 [DOXORUBICIN] | – | – | – | – | 81.5 | 20 | 64 | 75 | 100 | 55
